# Assay results from ChEMBL document CHEMBL1126730, “Synthesis and pharmacological evaluation of 4a-phenanthrenamine derivatives acting at the phencyclidine binding site of the N-methyl-D-aspartate receptor complex” (J Med Chem, 1993).
# Key:
# [1] = Partition coefficient (logP) (HPLC); assay type: physicochemical; conditions: octanol/water
# Glutamate NMDA receptor [2] = assay: Binding affinity towards PCP site of the NMDA receptor was measured by displacement of […] in […]; assay type: tissue-based, Brain
# Mus musculus = organism: Mus musculus; assay: Testing for ataxia was done by using an inverted screen technique; assay type: functional
# Summary of the method: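 Inverted-screen test in CF-1 mice (22-28 g), scored 5 min after retrobulbar test agent in 0.9% saline (5 mL/kg), immediately before NMDA injection.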
# Glutamate NMDA receptor [3] = assay: Ability to inhibit glutamate induced accumulation of [45 [Ca2+]] in cultured rat cortical neurons; assay type: functional
# Summary of the method: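 Fetal rat cortical hemisphere dissociated cultures used on day 14-16 after plating. Medium was serum- and Mg-free HBSS with 1.4 mM CaCl2, pH 7.4 (35 mM bicarbonate), 37 °C, 5% CO2. Cells were exposed 30 min to 100 μM L-glutamate (final) plus [45Ca2+] (2 μCi/mL) ± test agent, washed with saline, lysed, and counted. Baseline was subtracted.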
# [4] = target: T1, Glutamate NMDA receptor (Rattus norvegicus) (UniProt P35439+Q00959+Q00960+Q00961+Q62645+Q8VHN2+Q9R1M7); assay: Percent inhibition at PCP site of NMDA receptor complex was measured by displacement of […] in whole rat brain homogenate at 10 E-7 M; assay type: tissue-based
# Summary of the method: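 [3H]TCP displacement from rat brain membrane preparation (cortical membranes in the methods; whole-brain homogenate in the assay description), following a previously published procedure.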
# [5] = target: T1, Glutamate NMDA receptor (Rattus norvegicus); assay: Evaluated in vivo for its NMDA antagonist activity by the inhibition of NMDA-induced lethality in mice; assay type: functional, organism-based; conditions: Mus musculus; target entry is the homologue from another species
# Summary of the method: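 CF-1 mice, 22-28 g. Test agent or vehicle (0.9% saline, 5 mL/kg) was given by retrobulbar injection 5 min before a 25 mg/kg NMDA bolus given retrobulbar in the other eye. Endpoint was prevention of lethality.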
# [6] = Partition coefficient was measured using a standard shake flask (SF) method at pH 7.4.; assay type: physicochemical; conditions: octanol/water
# Summary of the method: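 Shake-flask partitioning at pH 7.4.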
Compound,logP [1],IC50 (Glutamate NMDA receptor [2]) [nM],Ataxia (Mus musculus) [mg/kg],IC50 (Glutamate NMDA receptor [3]) [nM],inhibition [4] [%],ED50 [5] [mg/kg],logD [6]
NC12CCCCC1CCc1ccccc12 (stereo not drawn) [listing 1 of 2 here],2.92,25.4,0.55,370,,,
CNC1(C)c2ccccc2CCC12CCCC2 (stereo not drawn),,,,,5,,
NC12CCCCC1COc1ccccc12 (stereo not drawn),,178,10,,,5.7,
CN[C@]12CCCCC1Cc1ccccc12 (stereo partly drawn),,10.1,,120,,0.1,
CNC12CCCCC1COc1ccccc12 (stereo not drawn),3.31,113,0.63,2300,,3.7,0.96
CNC12CC=CCC1CSc1ccccc12 (stereo not drawn),,69,1.8,420,,2,
CNC1c2ccccc2CCC12CCCC2 (stereo not drawn),,,,,8,,
NCC1CCC2(N)c3ccccc3CCC2C1 (stereo not drawn),,,,,1,,
NC1c2ccccc2CCC12CCCC2 (stereo not drawn),,,,,8,,
NC1c2ccccc2CCC12CCCCC2 (stereo not drawn),,3400,,,,,
CN[C@]12CCCCC1CSc1ccccc12 (stereo partly drawn),,30,,,,,
CNC12CC=CCC1CCc1sccc12 (stereo not drawn),,57,,,,,
c1ccc(C2(N3CCCCC3)CCCCC2)cc1 [PHENCYCLIDINE],,,1,200,,0.55,
"NC12CCCCC1CCc1ccccc12 (single isomer, unassigned; form 1) [listing 1 of 2 here]",,11.3,<0.3,480,,,
CNC12CCCCC1CC(O)c1ccccc12 (stereo not drawn),1.84,1490,,,,,0.73
CC1(C)CC2CCCCC2(N)c2ccccc21 (stereo not drawn),,37000,,,,,
CN(C)C12CCCCC1CCc1ccccc12 (stereo not drawn),,21,<0.3,1630,,1.6,
C=CCNC12CCCCC1CCc1ccccc12 (stereo not drawn),,86,<1,920,,10,
NC12CCCCC1CCc1ccc(O)cc12 (stereo not drawn),,7.5,3,520,,5.5,
CNC12CCCCC1CC(C)c1ccccc12 (stereo not drawn),,317,,,,,

Compound,logP [1],IC50 (Glutamate NMDA receptor [2]) [nM],Ataxia (Mus musculus) [mg/kg],IC50 (Glutamate NMDA receptor [3]) [nM],inhibition [4] [%],ED50 [5] [mg/kg],logD [6]
CNC12CC(O)CCC1CCc1ccccc12 (stereo not drawn),2.37,500,,,,,
CNC12CCC(CN)CC1CCc1ccccc12 (stereo not drawn),2,,,,8,,
CN[C@@]12CCCCC1CCc1ccccc12 (stereo partly drawn),,41.5,1,810,,0.97,
NC12CCCCC1CCc1ccccc12 (stereo not drawn) [listing 2 of 2 here],,,,,,0.64,
NC12CCCCC1CCc1sccc12 (stereo not drawn),3.02,43,3,1570,,0.97,0.66
NC12CC=CCC1CSc1ccccc12 (stereo not drawn),,101,,1700,,,
CNC12CC=CCC1CC(C)c1ccccc12 (stereo not drawn),,654,,,,,
CCNC12CCCCC1CCc1ccccc12 (stereo not drawn),3.41,199,,,,,1.15
c1ccc2c(c1)CCC1CCCCC21N1CCCCC1 (stereo not drawn),,,,,7,,
"NC12CCCCC1CCc1ccccc12 (single isomer, unassigned; form 1) [listing 2 of 2 here]",,,,,,1.3,
CNC12CC=CCC1CCc1ccc(OC)cc12 (stereo not drawn),,21,1,410,,4.1,
NC12CC=CCC1CCc1ccc(O)cc12 (stereo not drawn),,28,1.5,1600,,4.6,
CNC12CCCCC1CCc1c(C)cc(OC)cc12 (stereo not drawn),4.02,53.5,3.3,930,,5.6,1.72
CNC12CC=CCC1COc1ccccc12 (stereo not drawn),,122,,,,,
CNC12CCCCC1Sc1ccccc12 (stereo not drawn),,,,210,,0.41,
CNC12CC=CCC1CC(C)(C)c1ccccc12 (stereo not drawn),,,,,0,,
CNC12CCCCC1CC(C)(C)c1ccccc12 (stereo not drawn),,20800,,,,,
CN[C@]12CCCCC1CCc1ccccc12 (stereo partly drawn),,7.47,0.18,180,,0.39,
CNC12CCCCC1CCc1ccc(O)cc12 (stereo not drawn),2.56,2.07,0.58,64,,0.89,0.31
NC12CC=CCC1CCc1ccccc12 (stereo not drawn),2.75,87.5,<1,2350,,4.2,

Compound,logP [1],IC50 (Glutamate NMDA receptor [2]) [nM],Ataxia (Mus musculus) [mg/kg],IC50 (Glutamate NMDA receptor [3]) [nM],inhibition [4] [%],ED50 [5] [mg/kg],logD [6]
CN[C@@]12CCCCC1CSc1ccccc12 (stereo partly drawn),,199,,,,,
CNC12CCCCC1CC(=O)c1ccccc12 (stereo not drawn),2.41,270,,,,,0.78
CNC12CC=CCC1CCc1ccccc12 (stereo not drawn),3.07,27.3,0.6,400,,1.8,
COc1ccc2c(c1)C1(N)CC=CCC1CC2 (stereo not drawn),,46,2.1,850,,2.1,
CNC12CCCCC1CSc1ccccc12 (stereo not drawn),3.88,62,1.5,710,,0.7,1.54
CNC12CCCCC1CCc1ccc(OC)cc12 (stereo not drawn),3.75,5.8,0.4,1110,,1,1.51
"NC12CCCCC1CCc1ccccc12 (single isomer, unassigned; form 2) [listing 1 of 2 here]",,113,<3,2250,,,
CNC12CCCCC1CCc1ccccc12 (stereo not drawn),3.25,14.7,0.44,310,,0.54,
CC1CC2CCCCC2(N)c2ccccc21 (stereo not drawn),3.59,508,,,,,1.61
NC12CCCCC1CSc1ccccc12 (stereo not drawn),,80.6,4.7,1870,,2.9,
CC1(N)c2ccccc2CCC12CCCC2 (stereo not drawn),,,,,5,,
NC12CC=CCC1COc1ccccc12 (stereo not drawn),,399,,,,,
CNC12CCCCC1CCc1sccc12 (stereo not drawn),,31,1,350,,0.89,
CNC1(c2ccccc2Cl)CCCCC1=O (stereo not drawn) [KETAMINE],,,10,8860,,6,2.18
COc1ccc2c(c1)C1(N)CCCCC1CC2 (stereo not drawn),,18,1.3,440,,1.2,
CCNC12CCCCC1CSc1ccccc12 (stereo not drawn),,523,,,,,
N#CC1CCC2(N)c3ccccc3CCC2C1 (stereo not drawn),,,,,2,,
CC1CC2CC=CCC2(N)c2ccccc21 (stereo not drawn),3.4,2460,,,,,1.89
"NC12CCCCC1CCc1ccccc12 (single isomer, unassigned; form 2) [listing 2 of 2 here]",,,,,,10,
C[C@]12N[C@H](Cc3ccccc31)c1ccccc12 [DIZOCILPINE],,,0.3,,,,
